Screening results: PubChem, several laboratories
Compounds with a hit are over-represented: about 2.1% of the library has one in this group of screens.
Runt-SMMHC FRET – blocks binding of human RUNX1 Runt domain to CBFb-SMMHC; Q01196+Q13951; Cerulean-Runt/Venus-CBFb-SMMHC FRET ratio 530/480, 1 h; inhibition, % at 20 µM; actives 0.74% (n = 220,000);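 active means mean inhibition across duplicate retests at 20 µM reaching about 50%, limit read from the data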;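 further: inhibitors lower the FRET ratio by blocking Runt binding to CBFb-SMMHC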
RanGTP-Impb inh – inhibitors of RanGTP-importin-beta interaction, primary screen, biochemical, FRET, CFP-Ran, YFP-importin-beta, homogeneous; cell-free CFP-Ran/YFP-importin-beta FRET ratio; actives 1.1% (n = 300,000); inhibition, % (test concentration not listed);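 active means more than half of the replicate wells show a fall in the fluorescence ratio signal beyond about 16%, limit read from the data, passing the limit was not always enough; inconclusive means exactly half of the replicate wells pass the set limit; inactive means fewer than half of replicates pass the limit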
Hck-Nef inh – human Hck-Nef kinase inhibition; actives 0.68% (n = 220,000); inhibition, % at 20 µM; Recombinant Hck-YEEI plus Nef, Z-Lyte FRET kinase assay; AID 463187;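 active means Hck-Nef kinase inhibition above about 50%, limit read from the data; inactive means inhibition below that limit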
pCIP destab – compounds decreasing mouse p/CIP protein stability; decrease of EGFP signal, % at 10 µM; actives 0.01% (n = 290,000); AID 1984; F442A p/CIP-EGFP cells, EGFP fluorescence, 16 h;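 active means EGFP signal decrease of at least 30% at 10 µM or well 3 SD below plate mean, unless failing retest; inactive means the rest, including hits failing retest or dose response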
Target sequence (Q05BA5 1-1403): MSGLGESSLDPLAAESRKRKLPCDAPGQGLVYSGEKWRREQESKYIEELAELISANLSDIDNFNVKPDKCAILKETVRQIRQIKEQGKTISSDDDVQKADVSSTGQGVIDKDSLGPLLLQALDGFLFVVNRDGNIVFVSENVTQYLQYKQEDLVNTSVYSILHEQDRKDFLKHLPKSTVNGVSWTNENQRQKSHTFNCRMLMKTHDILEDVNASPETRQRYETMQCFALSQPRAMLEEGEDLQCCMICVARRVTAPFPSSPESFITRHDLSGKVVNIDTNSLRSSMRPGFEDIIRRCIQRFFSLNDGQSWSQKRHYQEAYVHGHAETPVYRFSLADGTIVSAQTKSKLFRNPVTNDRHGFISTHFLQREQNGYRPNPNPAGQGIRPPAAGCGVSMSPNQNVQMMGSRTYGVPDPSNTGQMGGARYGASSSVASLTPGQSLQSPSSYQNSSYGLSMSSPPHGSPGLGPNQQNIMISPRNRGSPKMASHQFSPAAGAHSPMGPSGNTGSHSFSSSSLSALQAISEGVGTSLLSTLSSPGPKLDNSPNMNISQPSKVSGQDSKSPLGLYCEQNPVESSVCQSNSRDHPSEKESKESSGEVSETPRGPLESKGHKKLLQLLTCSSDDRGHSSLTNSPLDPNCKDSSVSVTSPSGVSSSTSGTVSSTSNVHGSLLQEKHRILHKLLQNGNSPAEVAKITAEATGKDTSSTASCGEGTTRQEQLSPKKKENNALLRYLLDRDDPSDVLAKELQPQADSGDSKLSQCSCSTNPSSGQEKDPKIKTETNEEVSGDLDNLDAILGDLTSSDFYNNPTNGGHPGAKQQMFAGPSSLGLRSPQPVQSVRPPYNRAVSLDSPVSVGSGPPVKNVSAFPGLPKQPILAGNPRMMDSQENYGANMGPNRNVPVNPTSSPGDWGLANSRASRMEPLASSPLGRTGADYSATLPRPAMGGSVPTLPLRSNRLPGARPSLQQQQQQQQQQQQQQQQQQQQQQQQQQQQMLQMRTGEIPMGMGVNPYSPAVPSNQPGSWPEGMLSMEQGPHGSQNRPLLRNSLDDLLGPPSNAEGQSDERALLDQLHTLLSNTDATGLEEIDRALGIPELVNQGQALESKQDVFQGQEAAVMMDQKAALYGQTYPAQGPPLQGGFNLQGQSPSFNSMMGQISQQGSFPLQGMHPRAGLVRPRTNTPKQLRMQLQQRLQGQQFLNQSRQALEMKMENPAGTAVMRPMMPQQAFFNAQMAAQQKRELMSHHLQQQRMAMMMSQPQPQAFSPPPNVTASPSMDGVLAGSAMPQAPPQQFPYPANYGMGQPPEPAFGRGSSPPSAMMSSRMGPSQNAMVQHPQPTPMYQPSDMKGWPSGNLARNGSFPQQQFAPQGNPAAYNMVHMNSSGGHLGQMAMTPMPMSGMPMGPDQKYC
Runt-CBFb FRET – Runt domain-CBFb interaction inhibition; Q01196+Q13951; Cerulean-Runt/Venus-CBFb FRET ratio 530/480, 1 h; inhibition, % at 20 µM; actives 0.46% (n = 220,000);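 active means inhibition over about 50% at 20 µM in the single-dose screen, limit read from the data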
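Measured by: fluorescence energy transfer, 422 nm excitation, 530/480 nm emission; Assay system: Cerulean-Runt domain; Medium: Tris pH 7.5 buffer with BSA; Measure: loss of energy transfer signal; Controls: 5 µM unlabeled CBFb as full-inhibition high control; Incubation: protein complex preformed 1 h, compound exposure 1 h, room temperature, dark.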
Pemphigus Ab inh – human desmoglein-3 autoantibody binding inhibition | P32926 | DSG3-coupled beads, scFv-anti-DSG3-GFP binding, flow cytometry; hits give low values | binding (percent of control), % at 10 µM | actives 0.48% (n = 310,000) | AID 588358;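 active means binding more than 3 SD below its plate's average and above zero; inconclusive means below that plate limit but binding exactly zero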;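 further: hits lower antibody fragment binding to DSG3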
A number is an active result; - = inactive; ? = inconclusive; . = no result shown.

SMILES | Runt-SMMHC FRET | RanGTP-Impb inh | Hck-Nef inh | pCIP destab | Runt-CBFb FRET | Pemphigus Ab inh
CCOC(=O)c1ccc(S(=O)(=O)NCC(C)(C)N2CCOCC2)cc1 | - | - | - | - | - | 77
COc1ccc(S(N)(=O)=O)cc1C(=O)NC1CCCc2ccccc21 (configuration not stated) | . | - | . | - | . | -38
CC(C)(C)C(=O)Nc1cccc(-c2ncon2)c1 | - | - | - | - | - | .
COc1nc(N)c(S(=O)(=O)c2ccccc2C)cc1C#N | 60 | - | - | - | - | -
COCCn1c(N)c(C(=O)NCC2CCCO2)c2nc3ccccc3nc21 (configuration not stated) | 79.3 | 94.4 | - | - | 70.3 | -
Cc1ccc(CSc2nnc(Nc3ccc(C)cc3)s2)cc1 | - | - | - | - | - | 67
CC(C)=C1SC(N2CCN(c3cccc(C(F)(F)F)c3)CC2)=NC1=O | - | - | - | - | - | 42
Cc1cc2ccccc2n1CCNC(=O)C1CC1 | . | - | . | - | . | -
Cc1ccc(S(=O)(=O)c2cc3c(=O)n4cccc(C)c4nc3n(CC3CCCO3)c2=N)cc1C (configuration not stated) | 88 | 137 | - | - | 66 | -
Cc1nc2nc(-c3ccc(F)cc3)cn2nc1C | . | 95 | . | - | . | -
O=c1cc(N2CCCCCC2)[nH]c(=O)n1-c1ccc(Cl)cc1 | - | 129 | - | - | - | -
COc1cc2c(cc1OC)C(C)N(C(=O)Cn1ncc3c1-c1ccccc1OC3)CC2 (configuration not stated) | - | - | - | - | - | 89
O=C(N/N=C/c1ccc(N2CCCC2)c([N+](=O)[O-])c1)c1cccnc1 | - | ? | - | - | - | -
COc1ccc([C@H]2CC(=O)C=C(/C=C/c3ccccc3)C2)cc1OC | . | . | . | . | . | -
Cc1ccc(C)c(-n2c3nc(=O)[nH]c(=O)c-3cc3cc([N+](=O)[O-])ccc32)c1 | - | . | - | - | - | -
COC(=O)C1=C(N)Oc2cc(N(C)C)ccc2C1c1ccccc1OC (configuration not stated) | - | 24 | - | - | - | -
Cc1csc(NC(=O)CSc2nc(C)cs2)n1 | - | - | - | - | - | -
COc1ccc(C(C)NC(=O)Cc2cccs2)cc1OC (configuration not stated) | . | - | . | - | . | -
CC(C)n1c(SCC(=O)Nc2nc3ccccc3s2)nc2c1c(=O)n(C)c(=O)n2C | . | - | - | . | . | 87
COc1ccc(NS(=O)(=O)c2cc(NC(=O)c3ccc(C)s3)ccc2N2CCOCC2)cc1 | - | - | - | - | - | -
NC(=O)c1ccc(Oc2cccc3cccnc23)c([N+](=O)[O-])c1 | 85 | - | - | - | - | -
O=C(NC(=S)NCCO)c1sc2ccccc2c1Cl | - | - | - | - | - | -
COc1ccc(CC2NCCC3=CC(=O)CCC32)cc1O (configuration not stated) | . | 29 | . | . | . | -
Cc1ccc(NP(=O)(c2ccc(N(C)C)cc2NC(=O)c2cccs2)N2CCOCC2)cc1Cl (configuration not stated) | - | - | - | - | - | 85
Cc1cccc(NC(=O)C2CCCN(c3ncnc4c3nc3n4CCCCC3)C2)n1 (configuration not stated) | . | - | . | - | . | -
SMILES | Runt-SMMHC FRET | RanGTP-Impb inh | Hck-Nef inh | pCIP destab | Runt-CBFb FRET | Pemphigus Ab inh
CC(=O)Nc1ccc(S(=O)(=O)Nc2cc(C)cn(Cc3ccccc3)c2=O)cc1 | . | - | . | - | . | .
CC12CC3(C)CC(C)(C1)CC(C(=O)NCc1ccccn1)(C2)C3 | - | 34.5 | - | - | - | -
O=C(O)c1cc(-c2ccco2)nn1-c1ccc(Cl)cc1 | - | - | - | - | - | -
CCOC(=O)N1CCN(S(=O)(=O)c2ccc(C(=O)Nc3sc4c(c3C(N)=O)CCN(CC)C4)cc2)CC1 | . | 43.0 | . | - | . | -
Cc1cccn2c(=O)c3cc(C(=O)NC4CCCC4)c(=N)n(CCc4ccccc4)c3nc12 | . | 178.6 | . | - | . | -
O=[N+]([O-])c1cccc(/C=C/c2nc[nH]c2[N+](=O)[O-])c1 | - | - | - | - | - | 63.5
COc1ccc(Nc2nc3c(C)cccc3cc2C#N)c(OC)c1 | - | - | - | - | - | -
